The subject of series [1] is Escherichia coli. The series can be described thus: Growth inhibition of ciprofloxacin-susceptible Escherichia coli DH5[alpha] incubated for 18 hrs by broth microdilution method. The following applies: in vivo. The class given is organism-based. The method in brief: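 MIC determination against E. coli DH5α, either lacking β-lactamase or expressing the ESBL TEM-116. The MIC is the minimal concentration that inhibits bacterial growth.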
(Dilution methods test growth across graded concentrations, often in twofold steps.)

The test system of series [2] is Escherichia coli. Description: Growth inhibition of Escherichia coli DH5[alpha] expressing ESBL TEM-116 incubated for 18 hrs by broth microdilution method. The class given is functional.
In series [3] the test system is Escherichia coli. The series can be described thus: Growth inhibition of ciprofloxacin-susceptible Escherichia coli CFT073 harboring pSU18 incubated for 18 hrs by broth microdilution method. The class given is organism-based. Conditions: in vivo. Put shortly: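 MIC determination in E. coli CFT073, either wild type or carrying pSU18 (empty pEMP, or encoding CTX-M, NDM-1 or KPC). Dose–response growth curves were run, and each point is the mean ± SEM of n = 3. The MIC is the minimal concentration that inhibits bacterial growth.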

Series [4] can be described thus: Selectivity ratio of MIC for ciprofloxacin-susceptible Escherichia coli CFT073 harboring pSU18 to MIC for ciprofloxacin-susceptible Escherichia coli DH5[alpha]. The class given is ADME.
Series [5] has as its system Escherichia coli. Description: Growth inhibition of Escherichia coli CFT073 harboring pSU18 and CTX-M-1 incubated for 18 hrs by broth microdilution method. Conditions: CFT073, 18 h.
A short description of series [6]: Prodrug activation in Escherichia coli CFT073 harboring CTX-M-1 assessed as bacterial CTX-M-1-mediated compound hydrolysis incubated for 1 hr by 1H-NMR analysis. Conditions: bacteria. Put shortly: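 Whole-cell hydrolysis used E. coli CFT073 carrying pSU18 encoding CTX-M-1. The read-out was percentage of compound hydrolysed after 60 min.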

Values after ≈ are worked out from the molar mass of the structure shown. Some results are limits rather than exact numbers.

Consider `CC(=O)OCC1=C(C(=O)O)N2C(=O)[C@@H](NC(=O)c3ccc([N+](=O)[O-])cc3)[C@H]2SC1`, for which the MIC in series [1] and in series [2] was greater than 400 µM each time.

On to `CC(=O)OCC1=C(C(=O)O)N2C(=O)[C@@H](NC(=O)[C@H](C)c3ccccc3)[C@H]2SC1`, for which the MIC was greater than 400 µM in series [3], 400 µM (≈ 162 µg/mL) in series [1], greater than 800 µM in series [2] and greater than 400 µM in series [5]. Moreover, the Selectivity ratio entry in series [4] was “<= 2”.

Take `CC(=O)OCC1=C(C(=O)O)N2C(=O)[C@@H](NC(=O)Cc3ccsc3)[C@H]2SC1`: the MIC in series [3] is 50 µM (≈ 19.8 µg/mL); in series [1] it was 50 µM (≈ 19.8 µg/mL); in series [2], 200 µM (≈ 79.3 µg/mL); in series [5], greater than 400 µM. The Selectivity ratio result in series [4] is listed as “<= 2”. Further, the Drug metabolism in series [6] worked out at 32%.

On to `CCCCCC(=O)N[C@@H]1C(=O)N2C(C(=O)O)=C(COC(C)=O)CS[C@H]12`, for which the MIC was 100 µM (≈ 37 µg/mL) in series [3], 200 µM (≈ 74.1 µg/mL) in series [1], greater than 800 µM in series [2] and greater than 400 µM in series [5]. Moreover, in series [4], the Selectivity ratio result is listed as “<= 2”. For the same molecule, the Drug metabolism in series [6] is 7%.

With `CC(=O)N[C@@H]1C(=O)N2C(C(=O)O)=C(COC(C)=O)CS[C@H]12`, the figures for the MIC in series [3], in series [1] and in series [5] were 400 µM (≈ 126 µg/mL), 200 µM (≈ 62.9 µg/mL) and greater than 400 µM, respectively. For the same molecule, the Selectivity ratio entry in series [4] is given as “<= 2”. In series [6], the Drug metabolism worked out at 67%.

With `CC(=O)OCC1=C(C(=O)O)N2C(=O)[C@@H](NC(=O)c3ccco3)[C@H]2SC1`, the MIC in series [3], in series [1], in series [2] and in series [5] was greater than 400 µM each time. The Selectivity ratio entry in series [4] is “<= 2”. For the same molecule, in series [6], the Drug metabolism amounted to 64%.

In the case of `CC(=O)OCC1=C(C(=O)O)N2C(=O)[C@@H](NC(=O)Cc3cc(Br)cs3)[C@H]2SC1`, the MIC in series [3] was 50 µM (≈ 23.8 µg/mL); in series [1] it was 50 µM (≈ 23.8 µg/mL); in series [2], 200 µM (≈ 95.1 µg/mL); in series [5] it was greater than 400 µM. In addition, the Selectivity ratio entry in series [4] was “<= 2”.

Consider `CC(=O)OCC1=C(C(=O)O)N2C(=O)[C@@H](NC(=O)Cc3ccccc3)[C@H]2SC1` [CEFALORAM], for which the MIC is 50 µM (≈ 19.5 µg/mL) in series [3], 50 µM (≈ 19.5 µg/mL) in series [1], 100 µM (≈ 39 µg/mL) in series [2] and greater than 400 µM in series [5]. Also, the Selectivity ratio result in series [4] is listed as “<= 2”. Besides, the Drug metabolism in series [6] amounted to 17%.

For the molecule `CC(=O)OCC1=C(C(=O)O)N2C(=O)[C@@H](NC(=O)c3ccc(C)cc3)[C@H]2SC1`, the MIC in series [3], in series [1], in series [2] and in series [5] was greater than 400 µM each time. In series [4], the Selectivity ratio result is “<= 2”. Besides, the Drug metabolism in series [6] is listed as 3%.

For the molecule `CC(=O)OCC1=C(C(=O)O)N2C(=O)[C@@H](NC(=O)Cc3cccc(C)c3)[C@H]2SC1`, the MIC in series [3] was 200 µM (≈ 80.9 µg/mL); in series [1], 200 µM (≈ 80.9 µg/mL); in series [2] it was 400 µM (≈ 162 µg/mL); in series [5] it was greater than 400 µM. Also, in series [4], the Selectivity ratio result is “<= 2”. Further, the Drug metabolism in series [6] came to 16%.

In the case of `COc1ccc(C(=O)N[C@@H]2C(=O)N3C(C(=O)O)=C(COC(C)=O)CS[C@H]23)cc1`, the MIC is greater than 400 µM in series [3], greater than 800 µM in series [1], greater than 800 µM in series [2] and greater than 400 µM in series [5]. In addition, in series [4], the Selectivity ratio result is reported as “<= 2”. Also, in series [6], the Drug metabolism worked out at 3%.

On to `CC(=O)OCC1=C(C(=O)O)N2C(=O)[C@@H](NC(=O)C3CCCCC3)[C@H]2SC1`, for which the MIC in series [1] and in series [2] was greater than 400 µM in each case.

With `CC(=O)OCC1=C(C(=O)O)N2C(=O)[C@@H](NC(=O)Cc3cccc(Oc4ccccc4)c3)[C@H]2SC1`, the MIC result in series [3] was “>= 400 uM”; in series [1], greater than 800 µM; in series [2], greater than 800 µM; in series [5] it was greater than 400 µM. Besides, the Selectivity ratio entry in series [4] is recorded as “<= 2”.

These data come from ChEMBL document CHEMBL4334441, “Exploitation of Antibiotic Resistance as a Novel Drug Target: Development of a β-Lactamase-Activated Antibacterial Prodrug” (J Med Chem, 2019).
